Data reported in ChEMBL document CHEMBL4513216, “Probing the Open Global Health Chemical Diversity Library for Multistage-Active Starting Points for Next-Generation Antimalarials” (ACS Infect Dis, 2020).

Assay: Toxicity liver stage against HepG2, at 10uM
Type: cell-based
Set-up: test concentration 10 uM, cell line HepG2-A16-CD81EGFP
Conditions: human, HepG2-A16-CD81EGFP cells; read-out: INHIBITION
Procedure, shortened: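 Uninfected HepG2-A16-CD81EGFP cells, 3 × 10^3 per well, 1536-well, plated on prespotted compound at 10 μM final, parasite-free screening media added to match infected plates; puromycin 10 μM positive, DMSO 0.5% negative; run in parallel with 48 h PbLuc assay at 37 °C, 5% CO2; viability by CellTiter-Glo luminescence, normalized to controls.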

Compound	cytotoxicity at 10 µM [%]
C1CN(CCN2CCOCC2)CCN1	-11.5
CC(C)(C)CNC[C@H]1Cn2c(-c3ccccc3)cnc2CO1	-9.14
O=C(Nc1cc(C(F)(F)F)ccc1Cl)c1ccc(N2CCCC2)nn1	-4.43
O=S(=O)(c1cccs1)N1CCC(c2nc(-c3cccs3)no2)CC1	6.14
CC(C)(C)NC(=O)NCc1cnn2ccccc12	-11.9
CC(=O)N1CCC(c2nn(C)c(=O)n2-c2ccccc2)CC1	-2.05
Cc1cccc(CN2CC3(CCN(C(=O)C4CC4)CC3)OCC2=O)n1	-4.67
CN(C)C(=O)CN1CCCC(c2cncc(-c3cccc(Cl)c3)n2)C1 (stereo not drawn)	24
Cc1ccc(CN2CCCC2(C(N)=O)c2cnccn2)c(C)c1 (stereo not drawn)	4.11
Cc1nc(C2CCCN(C(=O)c3ccncc3)C2)c2sccn12 (stereo not drawn)	-10.4
Cn1nc(C2CN(S(C)(=O)=O)C2)c2nccnc21	-13.2
CO[C@H]1CN(Cc2ccc(F)c(F)c2)C[C@@]12CCCO2	-5.52
CCc1noc(C)c1C(=O)N1CCC(c2[nH]ncc2S(C)(=O)=O)C1 (stereo not drawn)	-6.94
CC(C)(C)c1nc(CN(Cc2ccccc2F)C2CCCCC2)no1	-2.65
COc1ccc(C(C)NCc2scnc2C)cc1Cn1cccn1 (stereo not drawn)	-3.53
Cc1nc(Cn2cncc(Br)c2=O)no1	-12.2
Oc1cccc(CNCC2CCCO2)c1 (stereo not drawn)	-1.37
CCN(C)Cc1cccc(CNC(=O)CSCc2ccncc2)c1	4.31
Cc1cnn(CCNCc2c(C(C)C)nn(C)c2Cl)c1	-14
O=C(Cn1cc(C2CC2)nn1)N(Cc1cccs1)CC1CCCO1 (stereo not drawn)	-4.58
CCC(NCCn1cc(C)cn1)C(=O)Nc1cc(C)on1 (stereo not drawn)	4.52

Compound	cytotoxicity at 10 µM [%]
CN1CCN(CCNC(=O)C(OC2CCCC2)c2ccccc2)CC1 (stereo not drawn)	-9.43
O=c1oc(-c2cccs2)nn1CC(O)c1ccccc1F (stereo not drawn)	-14.7
CC(C)c1ccc(C2(C(=O)NCCS(N)(=O)=O)CCC2)cc1	-2
CC(C)c1ncncc1C(=O)NCCN1CCCCCC1	5.15
O=C(c1ccncc1)N(CCO)Cc1cc(Br)ccc1F	10.2
COCc1cccc(NC(=O)NCc2ncc(C)c(OC)c2C)c1	-1.21
CC(O)(CNC(=O)c1cccnc1-n1cccn1)c1cccs1 (stereo not drawn)	7.9
Cc1nc(CN2CCCN(Cc3nc4c(F)cccc4[nH]3)CC2)no1	0.601
CN(C)c1ncccc1CNCc1ccc(N2CCOCC2)cc1	5.95
Cc1nnc(CN2CCCC2c2cccc(Br)c2)o1 (stereo not drawn)	-3.51
Cc1cc2c(cc1NC(=O)NC(C)(C)C)OCO2	-1.47
CC1CCN(CC(O)CNc2ccc(Cl)cn2)CC1 (stereo not drawn)	17.2
O=S(=O)(Nc1nccs1)c1cc(Cl)cc2c1OCC2	-2.19
CCc1cc(CNC(=O)N2Cc3ccccc3N(C)CC2C)[nH]n1 (stereo not drawn)	16.3
CN1CCOC(C(=O)N2CCC3(CCCC3)CC2)C1 (stereo not drawn)	-1.52
CCC(C#N)NC(=O)c1ccc(Oc2cccnc2)cc1 (stereo not drawn)	-5.82
Cc1cnn(Cc2cc(F)ccc2F)c1NC(=O)NC1CC1	16.9
CC(CNC(=O)c1ccc(F)cc1Cl)N1CCCC1 (stereo not drawn)	14.4
CCc1nc(CN2CCCN(Cc3cnn(C)c3)CC2)no1	-2
Cc1noc(C)c1C(=O)N1C[C@@H]2CN(Cc3cccnc3)CCO[C@@H]2C1	5.75
O=c1c(-c2ccnc(N3CCCC[C@@H]3CO)n2)cnc2sccn12	-10.3

Compound	cytotoxicity at 10 µM [%]
CCc1nc(C)c(C2CC(=O)Nc3c2c(C(C)(C)C)nn3C)[nH]1 (stereo not drawn)	2.63
COCC[C@]1(O)CCN(Cc2nc(C(C)C)cs2)C[C@H]1C	-6.26
CCNc1ncc(C(=O)NCc2csc(C)n2)cn1	12.5
CC(=O)N1CCC(N2CCOC(CC3CCCCC3)C2)CC1 (stereo not drawn)	6.46
Cc1ccc2nc(C(=O)N3CC(n4nc(C)cc4C)C3)cn2c1	5.53
COc1ccc(C(=O)N2C[C@@H](O)[C@H](NCc3cnc(C)cn3)C2)cc1	3.34
COCCN(C)C[C@H]1C[C@@H](CO)CN(C(=O)c2ccn(C)c(=O)c2)C1	2.14
CCC1CN(Cc2nc(C(C)C)no2)CCC(=O)N1Cc1ccccc1 (stereo not drawn)	5.08
Nc1cc(-c2cc(O)cc(C(=O)O)c2)c2cc[nH]c2n1	6.77
Cc1cc2[nH]c(CN3CCOC(c4ccc(Cl)cc4)C3)cc(=O)n2n1 (stereo not drawn)	1.91
Cc1ccc(OC2CCN(C(=O)Cc3c(C)[nH]c(=O)[nH]c3=O)CC2)cc1	6.45
Cn1cc(CN2CCC(CCC(=O)NC3CC3)CC2)cn1	9.27
COCCn1ccnc1C1CCCN(C(=O)c2ccncc2F)C1 (stereo not drawn)	0.0773
Cc1ccc2nc(N3CCN(CC(=O)NC(C)C)CC3)cc(C)c2c1	-14.7
CN(C)CCCn1ccnc1C1CCCN(c2cc(N)ncn2)C1 (stereo not drawn)	-2.1
O=C(c1ccc[nH]1)N1CCC2(CC1)C(=O)Nc1ccccc12	2.09
CC(C)n1ccnc1C1CCN(C(=O)c2ccccc2)CC1	-10.9
CC(C)(C)C(Cn1cccn1)NC(=O)c1ccco1 (stereo not drawn)	-5.5
CCC(CCN)n1ccc(C(F)(F)F)n1 (stereo not drawn)	-11.2
Fc1ccc(CN2CCC(c3n[nH]c4nccnc34)CC2)cc1F	-11.8
COc1ccc(S(=O)(=O)NC(=O)COc2ccc3c(c2)CCC3)cc1	-6.72

Compound	cytotoxicity at 10 µM [%]
CCOc1ccc(Cl)c(C(=O)NCCS(N)(=O)=O)n1	-8.72
Cc1cnn(CC2CN(Cc3nc(C)c4ccccc4n3)CCO2)c1 (stereo not drawn)	-35.6
CCc1nncn1CCNC(=O)N1CCN(Cc2ccccc2)CC1	3.84
Cc1ocnc1C(=O)N1CCCN(Cc2cscn2)CC1	-7.22
COCCOc1ccccc1C(=O)N(C)Cc1ncc(C)c(OC)c1C	-1.61
CC(C)c1n[nH]c(C2CN(Cc3nnc(C4CC4)n3C)CCO2)n1 (stereo not drawn)	-10.3
Cc1cccc(-n2c(C)cc(C(=O)N3CCn4c(C)nnc4C3)c2C)c1	-4.86
CC(C(=O)N1CCCN(c2ncccc2C#N)CC1)n1cccn1 (stereo not drawn)	-4.3
CCNc1cc2c(nn1)CCN(C(=O)c1cc3nc(C)ccc3o1)C2	-3.85
NC(=O)c1csc(C(=O)N2CCCC(n3ccnc3)C2)c1 (stereo not drawn)	-2.07
Cc1nc(Cc2ccc(F)cc2)cc(C2COCCN2)n1 (stereo not drawn)	3.44
COc1ccc(CC(=O)N2C[C@@H]3COC[C@]3(CN(C)C)C2)cc1	-3.01
CO[C@@H]1CCN(Cc2c(C)noc2C)[C@@H]2CN(Cc3ccco3)C[C@@H]21	8.64
CCC1=N[C@@]2(CC[C@@H]3CN(Cc4ccc(Cl)cc4)C[C@@H]32)C(=O)N1	3.6
c1cnc2c(c1)cc([C@H]1CCCO1)n2CCN1CCCCC1	4.99
Cn1cc(CN2CCC[C@]3(C[C@@H](Oc4ncccc4F)CO3)C2)cn1	9.66
COc1c(CNCc2cccc(CN(C)C)c2)c(C)nn1C	-9.95
CC(C)N1CCOCC2(CCCN(C(=O)CCc3cccnc3)C2)C1 (stereo not drawn)	2.66
Cc1ccsc1CN1CCc2nc3ccsc3c(=O)n2CC1	8.52
CN1C(=O)[C@@H]2CC[C@H]1CN(C(=O)c1csc(Cc3ccccc3)n1)C2	3.75
